From article PMC9065685 (Bioorganic Chemistry, 2022)
Values after ≈ are worked out from the molar mass of the structure shown. Values joined by “and” are separate entries in the source; they are usually repeats but may differ in a detail not shown here. Equal entries are not always repeated.

Legend:
Pseudomonas aeruginosa = experiment: Disc diffusion antibacterial susceptibility test; format: cell-based; conditions: mean ± SD, triplicate, NI = No inhibition
Outline: (§1)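 Bacteria came from a university microbiology laboratory stock. Colonies were suspended in sterile 0.85% saline and matched to McFarland 0.5, then swabbed evenly onto Mueller-Hinton agar. 6 mm filter-paper discs carrying test compound were laid on the agar. Plates were incubated 18 h at 37 °C and inhibition zone diameters measured in mm. Three repeats, reported as mean ± SD.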

Salmonella typhi = experiment: Disc diffusion antibacterial susceptibility test; format: cell-based; conditions: mean ± SD, triplicate, NI = No inhibition
Outline: as §1

Bacillus subtilis = experiment: Disc diffusion antibacterial susceptibility test; format: cell-based; conditions: 18 h at 37 °C, mean ± SD, triplicate, NI = No inhibition
Outline: as §1

Escherichia coli = experiment: Disc diffusion antibacterial susceptibility test; format: cell-based; conditions: mean ± SD, triplicate, NI = No inhibition
Outline: as §1

Aspergillus niger = experiment: Mycelial growth inhibition; format: cell-based; conditions: 5 days incubation, mean ± SD, triplicate, NI = No inhibition
Aspergillus flavus = experiment: Mycelial growth inhibition; format: cell-based; conditions: 5 days incubation, mean ± SD, triplicate, NI = No inhibition
[1] = test system: tested strains (pathogenic bacteria); experiment: MIC and MBC by micro-broth dilution, over the tested strains; format: cell-based; conditions: for MBC: read-out: MBC values against the tested organisms; for MIC: read-out: MIC values against the tested strains
Outline: (§2)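 Broth microdilution in Mueller-Hinton broth, using a two-fold test compound series over 0.125 to 128 µg/mL. Wells received 5 µL of inoculum at 10⁴–10⁵ CFU/mL, diluted from a 0.5 McFarland suspension. Each plate had growth (no compound) and sterility controls. After 24 h at 37 °C, 0.5% (w/v) triphenyl tetrazolium chloride was added for a further 24 h at 37 °C. Red colour indicated growth, and MIC/MBC were read visually.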

B. subtilis = experiment: MIC and MBC by micro-broth dilution; format: cell-based; conditions: Bacillus subtilis
Outline: as §2

brine shrimps nauplii = experiment: Brine shrimp lethality assay; format: in vivo; conditions: brine shrimp lethality bioassay, 24 h and 48 h
Outline: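 Test compound was dissolved in DMSO and made up to 5 ml with NaCl solution at four concentrations. Ten nauplii per vial, each concentration run three times; control vial held 10 nauplii in 5 ml seawater. Vials stood at room temperature for 24 h and 48 h. Survivors were counted under a magnifying glass, and average % mortality was calculated per concentration.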

| SMILES | Diameter of inhibition zone, P. aeruginosa (-ve) (Pseudomonas aeruginosa) | Diameter of inhibition zone, S. typhi (-ve) (Salmonella typhi) | Diameter of inhibition zone, B. subtilis (+ve) (Bacillus subtilis) | Diameter of inhibition zone, E. coli (-ve) (Escherichia coli) | % inhibition of fungal mycelial growth in mm (20 μg/μL), Aspergillus niger (Aspergillus niger) | % inhibition of fungal mycelial growth in mm (20 μg/μL), Aspergillus. flavus (Aspergillus flavus) | MBC [1] | MIC [1] | MIC (B. subtilis) | % death of brine shrimp (level of toxicity) (brine shrimps nauplii) |
| --- | --- | --- | --- | --- | --- | --- | --- | --- | --- | --- |
| CC[C@H]1OC(=O)[C@H](C)[C@@H](O[C@H]2C[C@@](C)(OC)[C@@H](O)[C@H](C)O2)[C@H](C)[C@@H](O[C@@H]2O[C@H](C)C[C@H](N(C)C)[C@H]2O)[C@](C)(O)C[C@@H](C)CN(C)[C@H](C)[C@@H](O)[C@]1(C)O [Azithromycin, reference compound] | **18.5 ± 0.3 mm | **18 ± 0.2 mm | 18.5 ± 0.3 mm | **17.25 ± 0.1 mm | – | – | – | – | – | – |
| C[C@@H]1[C@H](O)[C@@H](C)/C=C/C=C/CC/C=C/C=C/C=C/C=C/C(O[C@H]2O[C@H](C)[C@@H](O)[C@H](N)[C@@H]2O)CC2O[C@](O)(CC(O)C(O)CCC(O)CC(O)CC(O)CC(=O)O[C@H]1C)CC(O)C2C(=O)O (some centres unmarked) [Nystatin, reference compound] | – | – | – | – | **65.4 ± 1.0% | **64.1 ± 1.0% | – | – | – | – |
| CCCCCCCCCCCC(=O)OC[C@H]1O[C@@H](n2cc(C)c(=O)[nH]c2=O)C[C@@H]1O [analog 2, 5́-O-(Lauroyl)thymidine] | *12.75 ± 0.1 mm | *14.50 ± 0.3 mm | – | *13.00 ± 0.1 mm | *60.16 ± 1.2% | *82.76 ± 1.0% | 8 to 16 µg/mL (≈ 18.8 to 37.7 µM) | 0.125 to 8 µg/mL (≈ 0.294 to 18.8 µM) | 0.125 µg/mL (≈ 0.294 µM) | 36.25% |
| CCCCCCCCCCCC(=O)OC[C@H]1O[C@@H](n2cc(C)c(=O)[nH]c2=O)C[C@@H]1OC(=O)c1ccc(C(C)(C)C)cc1 [analog 3, 3́-O-(4-t-Butylbenzoyl)-5́-O-(lauroyl)thymidine] | *11.75 ± 0.4 mm | 9.75 ± 0.2 mm | 13.25 mm and 13.25 ± 0.2 mm | – | *65.25 ± 1.1% | *72.95 ± 1.0% | 8 to 16 µg/mL (≈ 13.7 to 27.4 µM) | 0.125 to 8 µg/mL (≈ 0.214 to 13.7 µM) | – | – |
| CCCCCCCCCCCCCC(=O)O[C@H]1C[C@H](n2cc(C)c(=O)[nH]c2=O)O[C@@H]1COC(=O)CCCCCCCCCCC [analog 4, 5́-O-Lauroyl-3́-O-(myristoyl)thymidine] | – | – | 12.75 mm and 12.75 ± 0.1 mm | *12.5 ± 0.2 mm | – | – | – | – | – | – |
| CCCCCCCCCCCCCCCC(=O)O[C@H]1C[C@H](n2cc(C)c(=O)[nH]c2=O)O[C@@H]1COC(=O)CCCCCCCCCCC [analog 5, 5′-O-Lauroyl-3′-O-(palmitoyl)thymidine] | 8.50 ± 0.2 mm | *15.25 ± 0.2 mm | 14.50 mm and 14.5 ± 0.1 mm | 9.00 ± 0.2 mm | 57.62 ± 1.1% | *81.55 ± 1.0% | – | – | – | – |
| CCCCCCCCCCCC(=O)OC[C@H]1O[C@@H](n2cc(C)c(=O)[nH]c2=O)C[C@@H]1OC(=O)c1ccc(Br)cc1 [analog 6, 3́-O-(4-Bromobenzoyl)-5́-O-(lauroyl)thymidine] | – | 9.5 ± 0.1 mm | – | – | – | – | – | – | – | 38.75% |
